# A selection: hits, their analogues and other compounds. The true share with any hit is near 2.9%.
# SENP8 block-1 – SENP8 protease inhibition | Q96LD8 | purified SENP8, Z-RLRGG-aminoluciferin cleavage, luminescence | inhibition, % at 10 µM | hit rate 1.2% among 330,000 | AID 2540; in the data active = inhibition above about 50%
# SENP6 block – SENP6 protease inhibition; Recombinant SENP6 catalytic domain, aminoluciferin luminescence; Q9GZR1; hit rate 1.8% among 330,000; inhibition, % at 10 µM;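 active = inhibition above about 50% at the single tested dose, limit read from the data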;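 note: plate controls were DMSO wells with enzyme for no effect and DMSO wells lacking enzyme for full effect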
# HSP90 inh – blocks HSP90-mediated luciferase refolding in reticulocyte lysate | hit rate 0.91% among 290,000 | inhibition, % at 5.6 µM | Rabbit reticulocyte lysate, luciferase refolding luminescence, 3 h;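 active = inhibition above the screen-wide mean plus 3 SD, computed separately per campaign, cut at about 16% in these data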;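 note: 0% = DMSO wells and 100% = 60 µM geldanamycin wells; inhibitors lower the luminescence because luciferase stays unfolded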
# SENP1 FRET inh – SENP1 (human) catalytic domain inhibition. Q9P0U3. inhibition, % at 10 µM. hit rate 0.21% among 360,000. recombinant SENP1 catalytic domain, CyPet-SUMO1-YPet FRET cleavage. AID 624204;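 active = inhibition at least 30% at 10 µM, raw YFP signal under a set limit, fluorescence ratio 0.5 to 1.5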;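 note: 0% = enzyme with DMSO and 100% = no enzyme wells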
# Target sequence (Q9P0U3 419-644 limits assumed): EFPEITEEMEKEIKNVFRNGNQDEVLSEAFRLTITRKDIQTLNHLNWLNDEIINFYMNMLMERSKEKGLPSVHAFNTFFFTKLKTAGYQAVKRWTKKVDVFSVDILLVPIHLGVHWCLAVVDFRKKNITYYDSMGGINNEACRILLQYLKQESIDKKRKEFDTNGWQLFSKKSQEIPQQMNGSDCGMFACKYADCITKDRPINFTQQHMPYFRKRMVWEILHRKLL
#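 Test system: human SENP1 catalytic domain; medium: Tris pH 8 buffer plus EDTA, NaCl, BME, BSA, NP40, catalase; incubation: 50 min reaction at room temperature; technique: FRET, CFP and YFP emission; controls: no-enzyme low control and enzyme-plus-DMSO high control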
# SENP8 block-2 – inhibitors of human SENP8 protease | inhibition, % at 20 µM | AID 602440 | hit rate 0.64% among 360,000 | recombinant SENP8, Nedd8 substrate fluorescence; in the data active = inhibition mostly above about 40%, no sharp cut-off; inactive = mostly below about 27%
# SENP7 block – SENP7 protease inhibition; AID 434973; hit rate 1.5% among 330,000; Q9BQF6; recombinant SENP7, Z-RLRGG-aminoluciferin luminescence, 40 min; inhibition, % at 5 µM;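 active = inhibition above about 50% at the single test dose, limit read from the data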;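 note: plate controls were DMSO with enzyme for no effect and no enzyme buffer wells for full effect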
# Target sequence (Q9BQF6 706-1050 limits assumed): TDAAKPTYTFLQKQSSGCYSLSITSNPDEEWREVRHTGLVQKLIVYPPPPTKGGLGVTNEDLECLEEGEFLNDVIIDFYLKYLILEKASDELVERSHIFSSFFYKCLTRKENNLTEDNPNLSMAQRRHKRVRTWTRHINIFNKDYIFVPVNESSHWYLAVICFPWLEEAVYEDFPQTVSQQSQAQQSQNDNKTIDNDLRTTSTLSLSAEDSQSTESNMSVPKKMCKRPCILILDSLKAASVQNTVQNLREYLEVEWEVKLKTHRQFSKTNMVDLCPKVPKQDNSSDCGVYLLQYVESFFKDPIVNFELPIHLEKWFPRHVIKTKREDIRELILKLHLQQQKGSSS
# SENP8 conf-1 – human SENP8 inhibition, confirmed; shares compounds with SENP7 block; Recombinant SENP8, Z-RLRGG-aminoluciferin luminescence, 60 min; inhibition, % at 12.5 µM; hit rate 40% among 6,200;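 active = mean inhibition across replicates above about 50%, limit read from the data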
# SENP6 confirm – human SENP6 inhibition, confirmed | shares compounds with SENP7 block | recombinant SENP6, Z-RLRGG-aminoluciferin luminescence | inhibition, % at 12.5 µM | hit rate 58% among 6,200 | AID 488915
# SENP7 conf – human SENP7 inhibition, confirmed. hit rate 69% among 6,200. AID 488917. inhibition, % at 12.5 µM. recombinant SENP7, Z-RLRGG-aminoluciferin luminescence, 40 min. shares compounds with SENP7 block
# Casp3 select – selectivity test for SENP inhibitors: human caspase-3 inhibition | AID 488918 | purified caspase-3, Z-DEVD-aminoluciferin luminescence, 60 min | shares compounds with SENP7 block | hit rate 60% among 6,200 | inhibition, % at 12.5 µM;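 active = mean inhibition above about 50%, limit read from the data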;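 note: plate controls were enzyme with DMSO for no effect and wells without caspase-3 for full effect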
# SENP luc ctr – luminescence interference (SENP counter-screen); shares compounds with SENP7 block; Pre-incubated SENP8/Z-RLRGG-aminoluciferin, luciferase luminescence interference; inhibition, % at 12.5 µM; hit rate 39% among 6,200; AID 488919;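 active = mean inhibition above about 50% when retested at one dose, limit read from the data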;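 note: plate controls were DMSO wells with completed reaction for no effect and substrate without enzyme for full effect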
# SENP8 conf-2 – SENP8 (human) inhibition, single concentration confirmation; shares compounds with SENP8 block-2; purified SENP8, Nedd8-AMC/pro-Nedd8 cleavage fluorescence, 30 min; inhibition, % at 25 µM; hit rate 15% among 1,400; AID 624319; in the data active = inhibition mostly above about 39%, no sharp cut-off; inactive = mostly below about 34%
# * hit, by the source's call; x = no result given; ! = repeats disagree.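 Rule for the calls, unless noted: active = mean inhibition above about 50% in the one-dose retest (limit read from the data); inactive = the rest.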
SMILES,SENP8 block-1,SENP6 block,HSP90 inh,SENP1 FRET inh,SENP8 block-2,SENP7 block,SENP8 conf-2,others
O=c1[nH]c2ccccc2n1C1CCN(C(c2cc3ccccc3o2)c2nnnn2-c2ccc3c(c2)OCCO3)CC1 (stereo not drawn),x,x,x,-3,22,x,x,
CN1CC[C@@]2(C)c3cc(O)ccc3N(C)[C@@H]12,x,x,x,-5,44*!,x,62*,
COc1ccccc1CCNC(=O)CCC(=O)N1CC2C[C@@H](C1)Cn1c2cccc1=O,2,-6,-6,0,46*,-4,1,
COC1/C=C/C=C(\C)Cc2cc(O)c(Cl)c(c2)N(C)C(=O)CC(OC(=O)C(C)C)C2(C)OC2C(C)C2CC1(O)NC(=O)O2 (stereo not drawn),x,x,x,-4,17,x,x,
COc1cc([N+](=O)[O-])c2ncccc2c1[N+](=O)[O-],x,x,x,2,30,x,x,
CC12CN3CC(C)(CN(C1)C31CCOCC1)C2=O,-2,5,-3,1,41*,-7,5,
CCNCCNc1ccc([N+](=O)[O-])c2cccnc12,5,8,1,-9,63*,9,19,
O=C(COC(=O)c1cc(Br)cc(Br)c1O)NC12CC3CC(CC(C3)C1)C2,x,x,x,-6,-179,x,x,
CN1C(=O)C(Cc2ccccc2)C(=O)N(C)C1=O,x,x,x,-2,9,x,x,
CCOP(=O)(OCC)C(Cc1ccccc1)NC(C)=O (stereo not drawn),-8,-20,-8,0,11,2,x,
Cc1nonc1OCCNCCNc1ccc([N+](=O)[O-])c2cccnc12,3,1,3,-36,43*,0,20,
CC(C)(C)n1nnnc1C(C1CC1)N1CCC(n2c(=O)[nH]c3ccccc32)CC1 (stereo not drawn),x,x,x,3,13,x,x,
NNc1n[nH]c(=S)n1N,-2,-7,2,1,42*,5,22,
Cc1c(CCC(=O)N2C[C@H]3C[C@@H](C2)c2cccc(=O)n2C3)c(=O)oc2c(C)c(O)ccc12,x,x,x,-57,-2,x,x,
COc1ccc2c(c1)NP(=S)(c1ccccc1)N2C (stereo not drawn),x,x,x,2,54*,x,28,
CN(C)Cc1c[nH]c2ccccc12,-1,-2,x,-1,41*,-6,2,
COc1cc(C2c3cc(O)c(OC)cc3CC3C(=O)OCC32)ccc1O (stereo not drawn),x,x,x,0,44*,x,5,
CN(C)C(Cc1ccccc1)C(=O)c1ccccc1 (stereo not drawn),1,-1,-4,-20,2,1,x,
O=C1CC=C2C3CC4N(CCC45c4ccccc4N1C25)CC3=CCO (stereo not drawn),x,x,x,-1,9,x,x,
O=C1C(Cc2cnc[nH]2)NC(=S)N1c1ccccc1 (stereo not drawn),4,-12,-3,-2,18,2,x,
OCCOc1ccccc1,3,-5,x,-1,46*,-4,10,
O=[N+]([O-])c1ccc(N2CCCC2)c2ncccc12,10,34,6,-33,81*,-3,27,
C#C[C@]1(O)CC[C@H]2[C@@H]3CCC4=Cc5nc6nc7ccccc7n6cc5C[C@]4(C)[C@H]3CC[C@@]21C,7,-2,x,-32,-401,1,x,
CC[C@@H](CO)NC(=O)[C@@H]1C=C2c3cccc4[nH]cc(c34)C[C@H]2N(C)C1,x,x,x,-26,-379,x,x,
COc1ccccc1-n1c(-c2ccccc2)nc2ccccc2c1=O,-6,-6,-2,1,1,9,x,
SMILES,SENP8 block-1,SENP6 block,HSP90 inh,SENP1 FRET inh,SENP8 block-2,SENP7 block,SENP8 conf-2,others
CN1C(=O)C(Cc2ccsc2)C(=O)N(C)C1=O,5,0,0,0,47*,1,35,
COc1ccc(C(c2nnnn2-c2ccc3c(c2)OCCO3)N2CCC3(CC2)C(=O)NCN3c2ccccc2)cc1 (stereo not drawn),x,x,x,1,17,x,x,
O=C(O)c1ccc([N+](=O)[O-])c([N+](=O)[O-])c1,x,x,x,3,40*,x,32,
CCCNC1=C(C)C(=O)C2=C(C1=O)C(COC(N)=O)[C@]1(OC)C3NC3CN21 (stereo partly drawn),38,66*,2,-2,32,29,x,SENP8 conf-1=-10;SENP6 confirm=-5;SENP7 conf=-8;Casp3 select=-3;SENP luc ctr=-9
CCN1CCN(c2cc(N3CCCC3)c([N+](=O)[O-])cc2F)CC1,-3,-15,0,6,42*,-1,20,
Nc1ccccc1C(=O)OCc1ccc([N+](=O)[O-])cc1,11,26,-6,-1,16,32,x,
CN1C(=O)C(=Cc2ccc(Sc3ccccc3)o2)C(=O)N(C)C1=S,4,-8,x,-2,8,6,x,
COc1ccc(NP2(=O)NCCCN2)cc1,x,x,x,5,13,x,x,
COc1ccc(-n2c(=O)[nH]c3ccccc3c2=O)c(OC)c1,-5,-10,-2,-2,12,-2,x,
Nc1c([N+](=O)[O-])cc(F)c(N2CCNCC2)c1Br,-2,-9,1,2,44*,0,7,
Nc1c2c(nc3sc4c(c13)CCCC4)CCCCC2,69*,81*,-4,-1,13,72*,x,SENP8 conf-1=17;SENP6 confirm=19;SENP7 conf=47;Casp3 select=50*;SENP luc ctr=9
O=[N+]([O-])c1ccccc1CN1CC=C(c2ccc(F)cc2)CC1,-1,7,3,-3,44*,-6,12,
O=C1NC(=O)C(Nc2ccc(Cl)c(Cl)c2)C(=O)N1,x,x,x,-2,65*,x,76*,
COC(=O)C1=C(c2cccc(OC)c2OC)C[C@@H]2CC[C@H]1N2C(=O)N1CCC(C)CC1,-6,-11,x,-1,-2,-1,x,
CNC(=O)Oc1cccc2ccccc12,4,-5,4,7,-18,-8,x,
O=c1cc(C2CCNCC2)[nH][nH]1,-2,6,7,-1,55*,18,19,

# Screening results deposited in PubChem BioAssay by several laboratories.
